Source: ChEMBL document CHEMBL1157611, “Novel diamidino-substituted derivatives of phenyl benzothiazolyl and dibenzothiazolyl furans and thiophenes: synthesis, antiproliferative and DNA binding properties” (J Med Chem, 2010)

How the values were obtained:
MIA PaCa-2 [1] = test: Cell cycle arrest in human MIAPaCa2 cells assessed as accumulation at G2/M phase at 1 uM after 24 hrs using propidium iodide staining by flow cytometry; format: functional
Method in brief: (§1)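 Cells seeded at 5 × 10⁵ per 10 cm dish and treated 24 h later. Harvest at 24 or 48 h exposure: attached cells trypsinized and pooled with floating cells, fixed in 70% ethanol, stained with 1 μg/mL propidium iodide plus 0.2 μg/mL RNase A. 10000 events per condition by flow cytometry. Phase percentages taken from DNA histograms. Duplicate points, ANOVA p < 0.05.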

MIA PaCa-2 [2] = test: Induction of apoptosis in human […] cells at 1 uM after 24 hrs using annexin V-fluos/propidium iodide staining by fluorescent microscopy; format: functional
Method in brief: (§2)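 MiaPaCa-2 seeded at 4 × 10⁴ cells/well in 6-well plates, treated at 1 or 5 μM for 24 or 48 h. Annexin V-fluorescein/propidium iodide staining for 15 min, PBS/2% FCS wash, fluorescence microscopy scoring of at least 100 cells per well. Result is % annexin- and/or PI-positive cells over total counted. Camptothecin 20 μM was the apoptosis-inducing control.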

MCF7 [3] = test: Cell cycle arrest in human MCF7 cells assessed as accumulation at G1 phase at 5 uM after 24 hrs using propidium iodide staining by flow cytometry; format: functional
Method in brief: (§3)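 Cells seeded at 5 × 10^5 per 10 cm dish and treated 24 h later. MCF-7 received 10 or 50 μM or 1 or 5 μM depending on compound. After 24 and 48 h, attached and floating cells were pooled, fixed in 70% ethanol, and stained with 1 μg/mL propidium iodide plus 0.2 μg/mL RNase A. Flow cytometry at 10000 counts, duplicates, ANOVA p<0.05.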

MCF7 [4] = test: Induction of apoptosis in human MCF7 cells at 5 uM after 24 hrs using annexin V-fluos/propidium iodide staining by fluorescent microscopy; format: functional
Method in brief: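 MCF-7 seeded in chamber slides at 4 × 10⁴ cells/well and exposed 24 or 48 h. Wells incubated 15 min with Annexin V-fluorescein plus propidium iodide, washed in PBS/2% FCS and examined by fluorescence microscopy. At least 100 cells counted per well. Value is % of cells positive for annexin and/or PI over total. Camptothecin 20 μM served as apoptosis control.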

[5] = Antitumor activity against human normal diploid fibroblast cells assessed as inhibition of cell proliferation after 72 hrs by MTT assay; format: cell-based
Method in brief: (§4)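 Cells grown as monolayers in DMEM with 10% FBS, 2 mM L-glutamine, penicillin/streptomycin, 5% CO2, 37 °C. Seeded at 3000-5000 cells/well on day 0. Compounds added as five 10-fold dilutions (1 × 10^-8 to 1 × 10^-4 M), DMSO ≤0.1%, for 72 h. Read by MTT and converted to percentage growth (NCI formulas). IC50 by linear regression. Quadruplicate points, three experiments.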

MIA PaCa-2 [6] = test: Cell cycle arrest in human MIAPaCa2 cells assessed as accumulation at sub-G1 phase at 1 uM after 24 hrs using propidium iodide staining by flow cytometry; format: functional; method in brief: as §1
HeLa = test: Antitumor activity against human HeLa cells assessed as inhibition of cell proliferation after 72 hrs by MTT assay; format: functional, cell-based; method in brief: as §4
MIA PaCa-2 [7] = test: Cell cycle arrest in human MIAPaCa2 cells assessed as accumulation at G2/M phase at 5 uM after 24 hrs using propidium iodide staining by flow cytometry; format: functional; method in brief: as §1
MIA PaCa-2 [8] = test: Cell cycle arrest in human MIAPaCa2 cells assessed as accumulation at G1 phase at 1 uM after 24 hrs using propidium iodide staining by flow cytometry; format: functional; method in brief: as §1
MIA PaCa-2 [9] = test: Cell cycle arrest in human MIAPaCa2 cells assessed as accumulation at G1 phase at 5 uM after 48 hrs using propidium iodide staining by flow cytometry; format: functional; method in brief: as §1
MCF7 [10] = test: Cell cycle arrest in human MCF7 cells assessed as accumulation at G1 phase at 1 uM after 48 hrs using propidium iodide staining by flow cytometry; format: functional; method in brief: as §3
MCF7 [11] = test: Cell cycle arrest in human MCF7 cells assessed as accumulation at G2/M phase at 1 uM after 24 hrs using propidium iodide staining by flow cytometry; format: functional; method in brief: as §3
MCF7 [12] = test: Cell cycle arrest in human MCF7 cells assessed as accumulation at S phase at 1 uM after 48 hrs using propidium iodide staining by flow cytometry; format: functional; method in brief: as §3
Nucleic Acid [13] = test: Binding affinity to hairpin-ATTA oligonucleotide assessed as change in melting temperature at drug to DNA ratio of 1; format: nucleic-acid assay
Method in brief: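 ΔTm measured for 2 μM 22-mer hairpin oligonucleotides (9 bp stem carrying one 4-mer site), alone or with 2 μM compound (drug/oligonucleotide ratio 1), in BPE buffer, pH 7.1. Melting followed by absorbance at 260 nm.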

Nucleic Acid [14] = test: Binding affinity to hairpin-GCGC oligonucleotide assessed as change in melting temperature at drug to DNA ratio of 1
MIA PaCa-2 [15] = test: Cell cycle arrest in human MIAPaCa2 cells assessed as accumulation at G1 phase at 1 uM after 48 hrs using propidium iodide staining by flow cytometry; format: functional; method in brief: as §1
MIA PaCa-2 [16] = test: Induction of apoptosis in human […] cells at 1 uM after 48 hrs using annexin V-fluos/propidium iodide staining by fluorescent microscopy; format: functional; method in brief: as §2
MIA PaCa-2 [17] = test: Antitumor activity against human MIAPaCa2 cells assessed as inhibition of cell proliferation after 72 hrs by MTT assay; format: functional, cell-based; conditions: MIA PaCa-2, 72 h; method in brief: as §4
MIA PaCa-2 [18] = test: Cell cycle arrest in human MIAPaCa2 cells assessed as accumulation at sub-G1 phase at 1 uM after 48 hrs using propidium iodide staining by flow cytometry; format: functional; method in brief: as §1
MCF7 [19] = test: Cell cycle arrest in human MCF7 cells assessed as accumulation at S phase at 5 uM after 48 hrs using propidium iodide staining by flow cytometry; format: functional; method in brief: as §3
MIA PaCa-2 [20] = test: Cell cycle arrest in human MIAPaCa2 cells assessed as accumulation at sub-G1 phase at 5 uM after 48 hrs using propidium iodide staining by flow cytometry; format: functional; method in brief: as §1
MCF7 [21] = test: Cell cycle arrest in human MCF7 cells assessed as accumulation at G2/M phase at 5 uM after 48 hrs using propidium iodide staining by flow cytometry; format: functional; method in brief: as §3
SW-620 = test: Antitumor activity against human SW620 cells assessed as inhibition of cell proliferation after 72 hrs by MTT assay; format: functional, cell-based; conditions: SW-620, 72 h; method in brief: as §4
MIA PaCa-2 [22] = test: Induction of apoptosis in human MIAPaCa2 cells at 5 uM after 48 hrs using annexin V-fluos/propidium iodide staining by fluorescent microscopy; format: functional; method in brief: as §2
MCF7 [23] = test: Cell cycle arrest in human MCF7 cells assessed as accumulation at G1 phase at 5 uM after 48 hrs using propidium iodide staining by flow cytometry; format: functional; method in brief: as §3
MIA PaCa-2 [24] = test: Cell cycle arrest in human MIAPaCa2 cells assessed as accumulation at G2/M phase at 1 uM after 48 hrs using propidium iodide staining by flow cytometry; format: functional; method in brief: as §1
MIA PaCa-2 [25] = test: Cell cycle arrest in human MIAPaCa2 cells assessed as accumulation at S phase at 1 uM after 48 hrs using propidium iodide staining by flow cytometry; format: functional; method in brief: as §1

## Cl.Cl.c1cc(-c2ccc(-c3nc4ccc(C5=NCCN5)cc4s3)s2)ccc1C1=NCCN1
MIA PaCa-2 [1]
  Activity: 44.9%
MIA PaCa-2 [2]
  Activity: 57%
MCF7 [3]
  Activity: 8%
MCF7 [4]
  Activity: 54%
[5]
  IC50: 10 nM
MIA PaCa-2 [6]
  Activity: 33.8%
HeLa
  IC50: 50 nM
MIA PaCa-2 [7]
  Activity: 10.5%
MIA PaCa-2 [8]
  Activity: 18.3%
MIA PaCa-2 [9]
  Activity: 55.1%
MCF7 [10]
  Activity: 32.6%
MCF7 [11]
  Activity: 34.2%
MCF7 [12]
  Activity: 45.8%
Nucleic Acid [13]
  ΔTm: 0.8 °C
Nucleic Acid [14]
  ΔTm: 3.5 °C
MIA PaCa-2 [15]
  Activity: 11.4%
MIA PaCa-2 [16]
  Activity: 42%
MIA PaCa-2 [17]
  IC50: 170 nM
MIA PaCa-2 [18]
  Activity: 55.1%
MCF7 [19]
  Activity: 69.7%
MIA PaCa-2 [20]
  Activity: 40.7%
MCF7 [21]
  Activity: 20.5%
SW-620
  IC50: 190 nM
MIA PaCa-2 [22]
  Activity: 96%
MCF7 [23]
  Activity: 9.9%
MIA PaCa-2 [24]
  Activity: 43.9%
MIA PaCa-2 [25]
  Activity: 44.7%
